13 compounds from ChEMBL document CHEMBL1153628, “HCV NS5B polymerase inhibitors 2: Synthesis and in vitro activity of (1,1-dioxo-2H-[1,2,4]benzothiadiazin-3-yl) azolo[1,5-a]pyridine and azolo[1,5-a]pyrimidine derivatives” (Bioorg Med Chem Lett, 2009) can be followed below.

The structures appear in SMILES notation.

A word on the CC50: it is the concentration at which the toxic effect on the cells reaches its halfway point. Higher therefore signals lower toxicity to the cells. As a reminder, the IC50 is the point on the concentration scale where inhibition reaches its midpoint. Low readings indicate higher potency, high ones lower potency. As usually defined, the EC50 is the concentration at which the effect is half-maximal. A low value points to a more potent agent.

System in one data set: not listed separately
Nature of the data set: Cytotoxicity against human HuH7 cells. It is filed as cell-based, Huh-7.
Conditions: not given
The essentials:
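Huh-7 cells stably carrying luc/neo ET replicon, grown in DMEM with 10% fetal calf serum, seeded at 5 × 10³ cells/well. DMSO serial dilutions were added ~24 h after plating (final DMSO 1%), with exposure for 46–50 h. Luminescence vs log concentration was fitted to a 4-parameter logistic to give EC50 and CC50.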
`CS(=O)(=O)Nc1ccc2c(c1)S(=O)(=O)N=C(c1c(O)n3nccc3n(Cc3ccccc3)c1=O)N2` registered a CC50 above 100000 nM.
Compound `CC(C)CCn1c(=O)c(C2=NS(=O)(=O)c3cc(NS(C)(=O)=O)ccc3N2)c(O)n2nccc12` returned a CC50 above 100000 nM.
`CC(C)CCn1c(=O)c(C2=NS(=O)(=O)c3cc(NS(C)(=O)=O)ccc3N2)c(O)n2ccnc12` came in with a CC50 above 1000 nM.
`CC(C)CC[C@@]1(C)C(=O)C(C2=NS(=O)(=O)c3cc(NS(C)(=O)=O)ccc3N2)=C(O)c2cccn21` registered a CC50 of 19500 nM.
For `CC(C)CC[C@]1(C)C(=O)C(C2=NS(=O)(=O)c3cc(NS(C)(=O)=O)ccc3N2)=C(O)c2cccn21`, the CC50 was determined as 170000 nM.
In the case of `CC(C)CCC1(C)C(=O)C(C2=NS(=O)(=O)c3cc(NS(C)(=O)=O)ccc3N2)=C(O)c2cccn21` (centres undefined), the CC50 was above 100000 nM.
`CS(=O)(=O)Nc1ccc2c(c1)S(=O)(=O)N=C(c1c(O)n3nccc3n(CCc3ccc(F)cc3)c1=O)N2` returned a CC50 above 100000 nM.
On to `Cc1cc2n(CCC(C)C)c(=O)c(C3=NS(=O)(=O)c4cc(NS(C)(=O)=O)ccc4N3)c(O)n2n1`, for which the CC50 is above 100000 nM.
For `CC(C)CCC1(C)C(=O)C(C2=NS(=O)(=O)c3cc(NS(C)(=O)=O)ccc3N2)=C(O)c2ccnn21` (centres undefined), the CC50 is above 100000 nM.
For `CC(C)CCn1c(=O)c(C2=NS(=O)(=O)c3cc(NS(C)(=O)=O)ccc3N2)c(O)n2ncnc12`, the CC50 is above 100000 nM.
As for `CC(C)CCn1c(=O)c(C2=NS(=O)(=O)c3cc(NS(C)(=O)=O)ccc3N2)c(O)n2nc(C3CC3)cc12`, the cytotoxic concentration (CC50) was above 100000 nM.
The compound `CC(C)CCC1(C)C(=O)C(C2=NS(=O)(=O)c3cc(NS(C)(=O)=O)ccc3N2)=C(O)c2cncn21` (centres undefined) showed a CC50 above 100000 nM.
Consider `CS(=O)(=O)Nc1ccc2c(c1)S(=O)(=O)N=C(c1c(O)n3nccc3n(Cc3ccc(F)cc3)c1=O)N2`, for which the CC50 is above 100000 nM.

Biological target in the next data set: not listed separately
Nature of the data set: Inhibition of HCV isolate HC-J4 NS5B deltaC21 polymerase. Set-up: species or system Hepatitis C virus isolate HC-J4.
Conditions: not given
The essentials: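 Inhibitor was preincubated 5 min, then 250 nM 5′-biotin-rU₁₂ primer, poly-rA template, UTP and ³H-UTP were added (5% DMSO). After 2 h, SPA beads/EDTA stop, then CsCl for 1 h, then scintillation count. IC50 by 4-parameter logistic fit.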
As to `CS(=O)(=O)Nc1ccc2c(c1)S(=O)(=O)N=C(c1c(O)n3nccc3n(Cc3ccccc3)c1=O)N2`, the IC50 was below 5 nM.
Take `CC(C)CCn1c(=O)c(C2=NS(=O)(=O)c3cc(NS(C)(=O)=O)ccc3N2)c(O)n2nccc12`: the IC50 is below 5 nM.
`CC(C)CCn1c(=O)c(C2=NS(=O)(=O)c3cc(NS(C)(=O)=O)ccc3N2)c(O)n2ccnc12` showed an IC50 below 5 nM.
`CC(C)CC[C@@]1(C)C(=O)C(C2=NS(=O)(=O)c3cc(NS(C)(=O)=O)ccc3N2)=C(O)c2cccn21` yielded an IC50 below 5 nM.
For the compound `CC(C)CC[C@]1(C)C(=O)C(C2=NS(=O)(=O)c3cc(NS(C)(=O)=O)ccc3N2)=C(O)c2cccn21`, the IC50 came out at 150 nM.
For the compound `CC(C)CCC1(C)C(=O)C(C2=NS(=O)(=O)c3cc(NS(C)(=O)=O)ccc3N2)=C(O)c2cccn21` (centres undefined), the IC50 is below 5 nM.
As to `CS(=O)(=O)Nc1ccc2c(c1)S(=O)(=O)N=C(c1c(O)n3nccc3n(CCc3ccc(F)cc3)c1=O)N2`, the IC50 worked out at 18 nM.
As for `Cc1cc2n(CCC(C)C)c(=O)c(C3=NS(=O)(=O)c4cc(NS(C)(=O)=O)ccc4N3)c(O)n2n1`, the half-maximal inhibitory concentration (IC50) was below 5 nM.
Compound `CC(C)CCC1(C)C(=O)C(C2=NS(=O)(=O)c3cc(NS(C)(=O)=O)ccc3N2)=C(O)c2ccnn21` (centres undefined) displayed an IC50 below 5 nM.
Still for that read-out and setting: to `CC(C)CCn1c(=O)c(C2=NS(=O)(=O)c3cc(NS(C)(=O)=O)ccc3N2)c(O)n2ncnc12` belongs below 5 nM; to `CC(C)CCn1c(=O)c(C2=NS(=O)(=O)c3cc(NS(C)(=O)=O)ccc3N2)c(O)n2nc(C3CC3)cc12`, 9 nM; to `CC(C)CCC1(C)C(=O)C(C2=NS(=O)(=O)c3cc(NS(C)(=O)=O)ccc3N2)=C(O)c2cncn21` (centres undefined), below 5 nM.
Compound `CS(=O)(=O)Nc1ccc2c(c1)S(=O)(=O)N=C(c1c(O)n3nccc3n(Cc3ccc(F)cc3)c1=O)N2` registered an IC50 below 5 nM.

For a further data set, the system named is Hepatitis C virus. As to the kind of experiment: Antiviral activity against HCV 1b infected in human Huh7 cells after 46-50 hrs by luc/neo ET replicon assay. Particulars: genotype 1b, Huh-7, 46-50 h.
`CS(=O)(=O)Nc1ccc2c(c1)S(=O)(=O)N=C(c1c(O)n3nccc3n(Cc3ccccc3)c1=O)N2` showed a concentration for a half-maximal effect (EC50) of 4000 nM.
On the same count and under the same terms, the figure for `CC(C)CCn1c(=O)c(C2=NS(=O)(=O)c3cc(NS(C)(=O)=O)ccc3N2)c(O)n2nccc12` is 550 nM; for `CC(C)CCn1c(=O)c(C2=NS(=O)(=O)c3cc(NS(C)(=O)=O)ccc3N2)c(O)n2ccnc12` it is 550 nM.
For `CC(C)CC[C@@]1(C)C(=O)C(C2=NS(=O)(=O)c3cc(NS(C)(=O)=O)ccc3N2)=C(O)c2cccn21`, the EC50 stood at 150 nM.
Turning to `CC(C)CC[C@]1(C)C(=O)C(C2=NS(=O)(=O)c3cc(NS(C)(=O)=O)ccc3N2)=C(O)c2cccn21`, the EC50 was found to be 4900 nM.
The same measure, in the same setting: to `CC(C)CCC1(C)C(=O)C(C2=NS(=O)(=O)c3cc(NS(C)(=O)=O)ccc3N2)=C(O)c2cccn21` (centres undefined) belongs 230 nM; to `CS(=O)(=O)Nc1ccc2c(c1)S(=O)(=O)N=C(c1c(O)n3nccc3n(CCc3ccc(F)cc3)c1=O)N2`, above 100000 nM.
In turn, `Cc1cc2n(CCC(C)C)c(=O)c(C3=NS(=O)(=O)c4cc(NS(C)(=O)=O)ccc4N3)c(O)n2n1` displayed an EC50 of 1700 nM.
Turning to `CC(C)CCC1(C)C(=O)C(C2=NS(=O)(=O)c3cc(NS(C)(=O)=O)ccc3N2)=C(O)c2ccnn21` (centres undefined), a half-maximal effect (EC50) was put at 1100 nM.
Turning to `CC(C)CCn1c(=O)c(C2=NS(=O)(=O)c3cc(NS(C)(=O)=O)ccc3N2)c(O)n2ncnc12`, a half-maximal effect (EC50) was put at 6700 nM.
Turning to `CC(C)CCn1c(=O)c(C2=NS(=O)(=O)c3cc(NS(C)(=O)=O)ccc3N2)c(O)n2nc(C3CC3)cc12`, the EC50 is above 20000 nM.
For `CC(C)CCC1(C)C(=O)C(C2=NS(=O)(=O)c3cc(NS(C)(=O)=O)ccc3N2)=C(O)c2cncn21` (centres undefined), a half-maximal response (EC50) required 6600 nM.
With `CS(=O)(=O)Nc1ccc2c(c1)S(=O)(=O)N=C(c1c(O)n3nccc3n(Cc3ccc(F)cc3)c1=O)N2`, the 50% effective concentration (EC50) amounted to 12000 nM.
